Source: ChEMBL document CHEMBL1156649, “Benzoic acid derivatives from Piper species and their antiparasitic activity” (J Nat Prod, 2008)
≈ marks a conversion by molar mass, not a printed value.

Tests used:
Type in all cases: functional, organism-based
Leishmania amazonensis = test: Antileishmanial activity against Leishmania amazonensis PH8 promastigotes
In short: (§1)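 Promastigotes grown at 28 °C in stationary culture, seeded at 1 × 10^4 per 100 µL well in RPMI 1640-based Leishmania medium. DMSO-dissolved samples added to give 100 µg/mL final and serial dilutions. IC50 = concentration causing 50% reduction in parasite viability. Pentamidine (10 µg/mL) positive control.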

Leishmania braziliensis = test: Antileishmanial activity against Leishmania braziliensis 2903 promastigotes; in short: as §1
Leishmania donovani = test: Antileishmanial activity against Leishmania donovani PP75 promastigotes; in short: as §1
Trypanosoma cruzi = test: Antitrypanosomal activity against Trypanosoma cruzi Tulahuen
Plasmodium falciparum = test: Antiplasmodial activity against chloroquine-sensitive Plasmodium falciparum F32-Tanzania
In short: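 Culture per Trager and Jensen on glucose-enriched RPMI 1640 with 10% human serum at 37 °C. After 24 h, medium replaced with fresh medium containing compound at 0.1, 1 and 10 µg/mL, then incubated 48 h more. Blood smears on day 3; parasitemia compared with control. IC50 read graphically from concentration versus % inhibition. Chloroquine (0.1 µg/mL) positive control. Triplicate.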

SMILES | IC50 (Leishmania amazonensis) [mg/L] | IC50 (Leishmania braziliensis) [mg/L] | IC50 (Leishmania donovani) [mg/L] | IC50 (Trypanosoma cruzi) [mg/L] | IC50 (Plasmodium falciparum) [mg/L]
C=C(C)C(O)Cc1cc(C(=O)O)cc(CC=C(C)C)c1O (racemic) | 67.6 (≈ 233 µM) | 67.6 (≈ 233 µM) | 67.3 (≈ 232 µM) | > 20 | > 10
COc1c(/C=C/C(C)(C)O)cc(C(=O)O)cc1CC=C(C)C | > 100 | 78.8 (≈ 259 µM) | > 100 | > 20 | > 10
COC(=O)c1ccc(O)c(CC=C(C)C)c1 | 74.4 (≈ 338 µM) | 74.4 (≈ 338 µM) | 62.5 (≈ 284 µM) | > 20 | 2.8 (≈ 12.7 µM)
CC(C)=CCc1cc(C(=O)O)cc(CC=C(C)C)c1O | 45.3 (≈ 165 µM) | 34.1 (≈ 124 µM) | 40 (≈ 146 µM) | > 20 | > 10

Second part, the compound after the results:

IC50 (Leishmania amazonensis) [mg/L] | IC50 (Leishmania braziliensis) [mg/L] | IC50 (Leishmania donovani) [mg/L] | IC50 (Trypanosoma cruzi) [mg/L] | IC50 (Plasmodium falciparum) [mg/L] | SMILES
18.2 (≈ 77 µM) | 13.8 (≈ 58.4 µM) | 18.5 (≈ 78.3 µM) | 18.5 (≈ 78.3 µM) | 4.1 (≈ 17.4 µM) | COC(=O)c1cc(O)c(O)c(CC=C(C)C)c1
89.5 (≈ 355 µM) | 81.9 (≈ 325 µM) | 81.9 (≈ 325 µM) | 16.4 (≈ 65 µM) | > 10 | C=C(C)C(O)Cc1cc(C(=O)OC)cc(O)c1O (racemic)
78.2 (≈ 331 µM) | 74.4 (≈ 315 µM) | 86.9 (≈ 368 µM) | 15.6 (≈ 66 µM) | 10 (≈ 42.3 µM) | C=C(C)C(O)Cc1cc(C(=O)OC)ccc1O (stereo not given)
